≈ marks a conversion by molar mass, not a printed value. Calls of active or inactive are those of the source. The calls are words filed in the database; no cut-off is given here. Starred links: 1 amine or outer side, 2 acyl side, 3 side chain; linkers in the order of their positions; H or OH if unused. Positions of bridges follow the written chain, without caps; N, C: chain ends. Non-standard residues stand in square brackets, D forms with d. Residues, ends and D or L forms follow the SMILES beside them. *: point of attachment. pTerphenylCO(4''-OnC5H11) = CCCCCOc1ccc(-c2ccc(-c3ccc(C(=O)*)cc3)cc2)cc1; Orn(4R-OH,5R-OH) = O=C([C@H](C[C@@H](O)[C@@H](O)N[*:3])N[*:1])[*:2]; hTyr(3S-OH,4S-OH) = N[C@H](C(=O)O)[C@H](O)[C@@H](O)c1ccc(O)cc1; Pro(3S-OH,4S-Me) = C[C@H]1CN[C@H](C(=O)O)[C@H]1O; Hyp = O=C(O)[C@@H]1C[C@@H](O)CN1
Tests used:
Nakaseomyces glabratus [1] = experiment: Antifungal activity against Candida glabrata 570 infected in neutropenic ICR/Swiss mouse candidiasis model assessed as fungal count per kidney administered 2 hrs postinfection measured up to 48 hrs; format: functional
Method in brief: (§1)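 Female ICR/Swiss mice (23–27 g) made neutropenic with cyclophosphamide s.c. (150 mg/kg day −4, 100 mg/kg day −1, 100 mg/kg day +2). Infected by tail vein with 0.1 ml inoculum (~6.1 log10 CFU/ml). Kidneys of untreated mice were homogenised and plated on SDA for 24 h at 35°C. Growth over 48 h is given as log10 CFU/kidney.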

Nakaseomyces glabratus [2] = experiment: Antifungal activity against Candida glabrata 570 assessed as partial growth inhibition after 24 hrs by CLSI end point method; format: functional; conditions: Nakaseomyces glabratus, 570, 24 h
Method in brief: (§2)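 Two end points were read against the drug-free control well: partial growth inhibition (the CLSI end point) and complete inhibition. Run in duplicate on four separate occasions; the value is the mean. Drug stock was made in DMSO and diluted in 0.9% NaCl.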

Candida albicans [3] = experiment: Antifungal activity against Candida albicans K-1 infected in neutropenic ICR/Swiss mouse candidiasis model assessed as reduction of […] in kidney at 1.25 mg/kg, ip administered 2 hrs postinfection as single dose measured within 1 to 4 hrs post dosing by time-kill assay; format: functional, organism-based; set-up: dose 1.25 mg/kg
Method in brief: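 Neutropenic mice given a single ip dose (1.25, 5 or 20 mg/kg) 2 h after tail-vein infection. Kidneys from 3 mice per time point collected nine times over 96 h. Homogenates serially diluted 1:10 and plated on SDA, 24 h at 35°C. Detection limit 100 CFU/ml.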

Nakaseomyces glabratus [4] = experiment: Antifungal activity against Candida glabrata 5376 infected in neutropenic ICR/Swiss mouse candidiasis model assessed as fungal count per kidney administered 2 hrs postinfection measured up to 48 hrs; format: functional; method in brief: as §1
Candida albicans [5] = experiment: Antifungal activity against Candida albicans K-1 infected in neutropenic ICR/Swiss mouse candidiasis model assessed as […] burden per kidney administered intraperitoneally once every 96 hrs measured per 96 hrs; format: functional; conditions: K-1, Kidney, ip
Method in brief: (§3)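 Neutropenic mice were infected iv with C. albicans K-1 2 h before therapy. Total doses of 1.25, 5, 20, 80 and 320 mg/kg/96 h were split into 1, 2, 4 or 6 ip doses (q96h, q48h, q24h, q16h), three mice per regimen. Effect is the log10 CFU/kidney relative to untreated controls at 96 h. Static and 1-log doses were taken from a Hill model fit.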

Nakaseomyces glabratus [6] = experiment: Antifungal activity against Candida glabrata 35315 infected in neutropenic ICR/Swiss mouse candidiasis model assessed as fungal count per kidney administered 2 hrs postinfection measured up to 48 hrs; format: functional; method in brief: as §1
Serum [7] = experiment: Fraction unbound in Candida glabrata 5376-infected neutropenic ICR/Swiss mouse serum at 20 mg/kg, ip administered 2 hrs postinfection as single dose measured after 32 hrs; format: ADME, organism-based; set-up: dose 20 mg/kg, route intraperitoneal; conditions: in vivo
Nakaseomyces glabratus [8] = experiment: Antifungal activity against Candida glabrata 5376 infected in neutropenic ICR/Swiss mouse candidiasis model assessed as suppression of fungal regrowth at 1.25 mg/kg, ip administered 2 hrs postinfection as single dose by time-kill assay; format: functional, organism-based; set-up: dose 1.25 mg/kg
Method in brief: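 Single ip dose of 1.25, 5 or 20 mg/kg given 2 h after iv infection of neutropenic mice. Groups of 3 treated and 3 control mice sampled at 1–24 h intervals over 96 h. Kidney homogenates plated on SDA, 24 h at 35°C. PAFE = time for treated burden to rise 1 log10 CFU/kidney after serum level fell below MIC, minus the same time in controls.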

Candida albicans [9] = experiment: Antifungal activity against Candida albicans K-1 infected in neutropenic ICR/Swiss mouse candidiasis model assessed as reduction of […] in kidney at 5 mg/kg, ip administered 2 hrs postinfection as single dose measured after 96 hrs post dosing by time-kill assay; format: functional, organism-based; set-up: dose 5 mg/kg
Method in brief: (§4)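 Single ip dose (20, 5 or 1.25 mg/kg) given 2 h after iv infection of neutropenic mice with K-1. Three treated and three control mice were sampled at intervals over 96 h for kidney CFU. PAFE is the time for treated burden to rise 1 log10 after serum levels fall below MIC, minus the same time in controls. Free drug was taken as 1%.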

Serum [10] = experiment: Fraction unbound in Candida glabrata 5376-infected neutropenic ICR/Swiss mouse serum at 1.25 mg/kg, ip administered 2 hrs postinfection as single dose; format: ADME, organism-based; set-up: dose 1.25 mg/kg, route intraperitoneal; conditions: in vivo
Nakaseomyces glabratus [11] = experiment: Antifungal activity against Candida glabrata 5376 infected in neutropenic ICR/Swiss mouse candidiasis model assessed as reduction of […] in kidney at 5 mg/kg, ip administered 2 hrs postinfection as single dose measured after 96 hrs post dosing by time-kill assay; format: functional, organism-based; set-up: dose 5 mg/kg
Method in brief: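 Neutropenic mice were infected i.v. and 2 h later given a single i.p. dose (1.25, 5 or 20 mg/kg). Groups of three treated and three control mice were killed at intervals over 96 h, and kidney CFU were counted on SDA (limit 100 CFU/ml). The post-antifungal effect is t − c: the time for a 1 log10 CFU/kidney increase once serum levels fall below the MIC in treated mice, minus the same time in controls.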

Nakaseomyces glabratus [12] = experiment: Antifungal activity against Candida glabrata 513 assessed as partial growth inhibition after 24 hrs by CLSI end point method; format: functional; conditions: Nakaseomyces glabratus, 513, 24 h; method in brief: as §2
Serum [13] = experiment: Fraction unbound in Candida glabrata 5376-infected neutropenic ICR/Swiss mouse serum at 5 mg/kg, ip administered 2 hrs postinfection as single dose; format: ADME, organism-based; set-up: dose 5 mg/kg, route intraperitoneal; conditions: in vivo
Nakaseomyces glabratus [14] = experiment: Antifungal activity against Candida glabrata 32930 infected in neutropenic ICR/Swiss mouse candidiasis model assessed as dose required for 1-log10 reduction in […] per kidney administered intraperitoneally every 24 hrs up to 4 days measured per 24 hrs; format: functional
Method in brief: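 Neutropenic mice (cyclophosphamide sc on days −4, −1 and +2) were infected iv 2 h before therapy. Five total doses from 0.078 to 20 mg/kg/24 h were given ip q24h for 4 days, three mice per regimen. Kidney CFU were measured at the end of therapy. Static and 1-log-kill doses were derived from a Hill sigmoid dose-effect fit.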

Nakaseomyces glabratus [15] = experiment: Antifungal activity against Candida glabrata 33616 assessed as partial growth inhibition after 24 hrs by CLSI end point method; format: functional; conditions: Nakaseomyces glabratus, 33616, 24 h; method in brief: as §2
Candida albicans [16] = experiment: Antifungal activity against Candida albicans K-1 infected in neutropenic ICR/Swiss mouse candidiasis model assessed as prolongation of fungal growth suppression at 20 mg/kg, ip administered 2 hrs postinfection as single dose by time-kill assay; format: functional; conditions: route intraperitoneal; method in brief: as §4
Candida albicans [17] = experiment: Antifungal activity against Candida albicans 580 assessed as complete growth inhibition after 24 hrs by CLSI end point method; format: functional; conditions: Candida albicans, 580, 24 h
Method in brief: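 CLSI M27-A2 broth dilution. Two end points read against the drug-free control well: partial inhibition (CLSI end point) and complete inhibition. Run in duplicate on four separate occasions; value is the mean. Drug stock in DMSO, diluted in 0.9% NaCl.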

Candida albicans [18] = experiment: Antifungal activity against Candida albicans K-1 infected in neutropenic ICR/Swiss mouse candidiasis model assessed as dose required to maintain […] of 3.90 +/- 0.15 log10CFU per kidney administered intraperitoneally every 48 hrs up to 4 days measured per 96 hrs; format: functional; method in brief: as §3
Mus musculus = experiment: Cmax in serum of neutropenic ICR/Swiss mouse candidiasis model at 80 mg/kg, ip up to 4 hrs by reverse-phase high-pressure liquid chromatography; format: ADME, organism-based; set-up: dose 80 mg/kg, route intraperitoneal; conditions: in vivo
Method in brief: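 Infected neutropenic ICR/Swiss mice given single ip doses (5, 20 or 80 mg/kg; 0.2 ml); serum from three isoflurane-anaesthetised mice at 1, 4, 8, 12, 24 and 48 h, stored at −80°C, assayed by reverse-phase HPLC with fluorescence detection, loratadine internal standard, linear 10–50,000 ng/ml. Noncompartmental analysis; half-life by nonlinear least squares.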

For CCCCCOc1ccc(-c2ccc(-c3ccc(C(=O)N[C@H]4C[C@@H](O)[C@@H](O)NC(=O)[C@@H]5[C@@H](O)[C@@H](C)CN5C(=O)[C@H]([C@@H](C)O)NC(=O)[C@H]([C@H](O)[C@@H](O)c5ccc(O)cc5)NC(=O)[C@@H]5C[C@@H](O)CN5C(=O)[C@H]([C@@H](C)O)NC4=O)cc3)cc2)cc1 [ANIDULAFUNGIN] ({pTerphenylCO(4''-OnC5H11)}-[Orn(4R-OH,5R-OH)]T[Hyp][hTyr(3S-OH,4S-OH)]T[Pro(3S-OH,4S-Me)]; lactam 1-C), the log10cfu (Nakaseomyces glabratus [1]) was 2.45, the MIC (Nakaseomyces glabratus [2]) was 0.03 µg/mL (≈ 0.0263 µM) and the Activity (Candida albicans [3]) was “Active”. The log10cfu (Nakaseomyces glabratus [4]) was 2.1, the ED50 (Candida albicans [5]) was 2.13 mg/kg and the log10cfu (Nakaseomyces glabratus [6]) was 0.97. For the same compound, the Fu (Serum [7]) was 1%, the Activity (Nakaseomyces glabratus [8]) was “Active” and the Activity (Candida albicans [9]) was “Active”. The Fu (Serum [10]) was 1%, the Activity (Nakaseomyces glabratus [11]) was “Active” and the MIC (Nakaseomyces glabratus [12]) was 0.06 µg/mL (≈ 0.0526 µM). For the same compound, the Fu (Serum [13]) was 1%, the Activity (Nakaseomyces glabratus [14]) was 3.31 mg/kg and the MIC (Nakaseomyces glabratus [15]) was 1 µg/mL (≈ 0.877 µM). For the same compound, the Activity (Candida albicans [16]) was over 96 h, the MIC (Candida albicans [17]) was 0.03 µg/mL (≈ 0.0263 µM) and the Activity (Candida albicans [18]) was 5.01 mg/kg. For the same compound, the Cmax (Mus musculus) was 60 µg/mL.
